Results published in ChEMBL document CHEMBL4152304, “Design, synthesis and anticancer activity of fluorocyclopentenyl-purines and - pyrimidines” (Eur J Med Chem, 2018).
pIC50: −log10 of the molar value.

Legend:
Assay type in all cases: functional, cell-based
A549 = test: Cytotoxicity against human A549 cells assessed as decrease in cell viability after 72 hrs by SRB assay; details: A549, 72 h
In short: (§1)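 Cells from the Korean Cell Line Bank were grown in RPMI 1640 with 10% FBS and penicillin/streptomycin/amphotericin B at 37 °C under 5% CO2. They were seeded at 5 × 10^4 cells/mL and exposed to a range of compound concentrations for 72 h. Cells were fixed in 10% TCA and stained with 0.4% SRB in 1% acetic acid. Dye was dissolved in 10 mM Tris (pH 10.0) and read at A515. Viability is relative to vehicle; IC50 by nonlinear regression.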

HCT-116 = test: Cytotoxicity against human HCT116 cells assessed as decrease in cell viability after 72 hrs by SRB assay; details: HCT-116, 72 h; in short: as §1
SNU-638 = test: Cytotoxicity against human SNU638 cells assessed as decrease in cell viability after 72 hrs by SRB assay; details: SNU-638, 72 h; in short: as §1
MDA-MB-231 = test: Cytotoxicity against human MDA-MB-231 cells assessed as decrease in cell viability after 72 hrs by SRB assay; details: MDA-MB-231, 72 h
In short: (§2)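 Maintained in DMEM with 10% FBS and penicillin/streptomycin/amphotericin B at 37 °C in humidified 5% CO2; cell lines from the Korean Cell Line Bank. Plated at 5 × 10^4 cells/mL and treated with various concentrations for 72 h. Then 10% TCA fixation, 0.4% SRB staining in 1% acetic acid, solubilisation in 10 mM Tris pH 10.0 and absorbance at 515 nm. Viability is versus vehicle control; IC50 from nonlinear regression.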

SK-HEP1 = test: Cytotoxicity against human SKHEP1 cells assessed as decrease in cell viability after 72 hrs by SRB assay; details: SK-HEP1, 72 h; in short: as §2
PC-3 = test: Cytotoxicity against human PC3 cells assessed as decrease in cell viability after 72 hrs by SRB assay; details: PC-3, 72 h; in short: as §1

SMILES	pIC50 (A549)	pIC50 (HCT-116)	pIC50 (SNU-638)	pIC50 (MDA-MB-231)	pIC50 (SK-HEP1)	pIC50 (PC-3)
Nc1nc(=O)n([C@@H]2C(F)=C(CO)[C@@H](O)[C@H]2O)cc1I	< 4.00	4.00	4.08	4.10	< 4.00	4.08
O=c1nc(O)c(I)cn1[C@@H]1C(F)=C(CO)[C@@H](O)[C@H]1O	< 4.00	4.07	4.15	4.26	< 4.00	4.33
Nc1nc(=O)n([C@@H]2C(F)=C(CO)[C@@H](O)[C@H]2O)cc1Br	< 4.00	< 4.00	< 4.00	< 4.00	< 4.00	< 4.00
O=c1nc(O)c(Br)cn1[C@@H]1C(F)=C(CO)[C@@H](O)[C@H]1O	< 4.00	4.48	4.50	4.36	4.12	4.49
Nc1nc(N)c2ncn([C@@H]3C(F)=C(CO)[C@@H](O)[C@H]3O)c2n1	4.07	4.66	4.49	4.64	< 4.00	< 4.00
Nc1ccn([C@@H]2O[C@H](CO)[C@@H](O)[C@@H]2O)c(=O)n1 [CYTARABINE]	5.76	5.36	5.97	4.98	5.74	4.32
Nc1ncnc2c1ncn2[C@@H]1C=C(CO)[C@@H](O)[C@H]1O [NEOPLANOCIN A]	5.67	5.84	6.09	6.07	5.63	5.67
CNc1ncnc2c1ncn2[C@@H]1C(F)=C(CO)[C@@H](O)[C@H]1O	5.62	5.67	5.64	5.09	5.56	4.82
OCC1=C(F)[C@@H](n2cnc3c(NC4CC4)ncnc32)[C@H](O)[C@@H]1O	< 4.00	< 4.00	< 4.00	< 4.00	< 4.00	< 4.00
O=c1nc(O)c(Cl)cn1[C@@H]1C(F)=C(CO)[C@@H](O)[C@H]1O	< 4.00	< 4.00	4.06	< 4.00	< 4.00	4.21
Nc1nc(NC2CC2)c2ncn([C@@H]3C(F)=C(CO)[C@@H](O)[C@H]3O)c2n1	< 4.00	< 4.00	< 4.00	< 4.00	< 4.00	< 4.00
O=c1nc(O)c(F)cn1[C@@H]1C(F)=C(CO)[C@@H](O)[C@H]1O	< 4.00	4.28	4.56	4.17	4.15	4.36
OCC1=C(F)[C@@H](n2cnc3c(O)ncnc32)[C@H](O)[C@@H]1O	< 4.00	< 4.00	< 4.00	< 4.00	< 4.00	< 4.00
CC(C)OC(=O)[C@H](C)N[P@](=O)(OCC1=C(F)[C@@H](n2cnc3c(N)ncnc32)[C@H](O)[C@@H]1O)Oc1ccccc1	4.73	5.34	5.52	4.74	4.62	4.98
Nc1nc(O)c2ncn([C@@H]3C(F)=C(CO)[C@@H](O)[C@H]3O)c2n1	< 4.00	< 4.00	< 4.00	< 4.00	< 4.00	< 4.00
Nc1nc(=O)n([C@@H]2C(F)=C(CO)[C@@H](O)[C@H]2O)cc1Cl	< 4.00	< 4.00	< 4.00	< 4.00	< 4.00	< 4.00
Nc1nc(=O)n([C@@H]2C(F)=C(CO)[C@@H](O)[C@H]2O)cc1F	< 4.00	< 4.00	< 4.00	< 4.00	< 4.00	< 4.00
